The source made the active and inactive calls. The rule behind the calls is not given here.

Experiment [1] has as its system Mus musculus. The experiment in a line: Induction of convulsive behavior in icv dosed ddY mouse assessed as hyperactivie and stereotypical behaviors at 33 pmol. The class given is functional, organism-based.
Experiment [2] deals with AMPA-type glutamate receptor (Rattus norvegicus). The experiment can be described thus: Displacement of [3H]AMPA from AMPA receptor in Sprague-Dawley rat brain membrane. In general terms: Loss of bound radioactivity is the signal in a displacement assay; it reports binding, not function.
Experiment [3] deals with Kainate-type glutamate receptor (Rattus norvegicus). The experiment can be described thus: Displacement of [3H]kanic acid from kainate receptor in Sprague-Dawley rat brain membrane.
Another experiment has as its target Glutamate NMDA receptor. The experiment in a line: Displacement of [3H]CGP39653 from NMDA receptor in Sprague-Dawley rat brain membrane. The experiment is classed as cell membranes. The method, boiled down:
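Synaptic membranes were prepared from Sprague-Dawley rats (200-220 g). The assay used 2 nM [3H]CGP39653 to label the NMDA site, incubated at 4 °C for 1 h in 5 mM Tris-HCl (pH 7.7). Inhibition of labelled-ligand binding gave the IC50.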

The subject of experiment [4] is Mus musculus. The experiment in a line: Agonist activity at NMDA receptor assessed as induction of convulsive behavior in intracerebroventricular dosed ddY mouse. The class given is functional. An outline of the steps:
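Male ddY mice (15-20 g, 4-6 weeks old) received intracerebroventricular injections. More than three animals were used per dose. ED50 (pmol/mouse) was derived from dose-response curves.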

The subject of experiment [5] is Mus musculus. The experiment can be described thus: Agonist activity at NMDA receptor assessed as induction of violent convulsive behavior in intracerebroventricular dosed ddY mouse at 145 pmol. The class given is functional, organism-based.

In general, IC50 refers to the concentration at which inhibition is half-maximal. Take `O=C(O)[C@@H]1C[C@@H](OS(=O)(=O)O)[C@H](O)CN1` [CRIBRONIC ACID]: the outcome in the experiment with Mus musculus [1] and with Mus musculus [5] was Active. In addition, the outcome in experiment [2] and in experiment [3] was inactive. Further, at Glutamate NMDA receptor, the IC50 was 83 nM. Also, in the experiment on Mus musculus [4], the Activity entry is “Dose-dependent effect”. Also, in the experiment on Mus musculus [4], the ED50 stood at 29 pmol.
With `O=C(O)[C@@H]1C[C@@H](OS(=O)(=O)O)CCN1`, the outcome in experiment [2] was inactive. In addition, the outcome in experiment [3] was inactive. The same compound gave an IC50 at Glutamate NMDA receptor of 214 nM. In the experiment on Mus musculus [4], the Activity entry is “Dose-dependent effect” and the ED50 came to 20 pmol.

Values taken from ChEMBL document CHEMBL1146529, “Isolations of N-methyl-D-aspartic acid-type glutamate receptor ligands from Micronesian sponges” (J Nat Prod, 2003).
